Xi reactivation: activators of inactive X chromosome reactivation, primary screen, imaging, XiGFP fibroblasts, GFP high-content imaging, set 2. XiGFP mouse fibroblasts, % GFP-positive cells imaging, 3 d; cells co-treated with 5-aza-dC sensitizer; scaled so ellipticine positive control = 100%. activation, % at 7.58 µM. actives 0.055% (n = 360,000). AID 743238, 2013;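 active means mean normalized replicate activation at least 10% and every replicate at or above 10%; inconclusive means only one of the two criteria met; inactive means mean below 10% and not all replicates reach 10%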;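 further: 0% = median of on-plate neutral control wells and 100% = ellipticine 6 µM median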
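System: XiGFP fibroblasts, SV40-immortalized. Medium: DMEM plus 5-aza-dC sensitizer. Doses: single point. Timing: 3 d treatment, 15 min room-temperature fixation. Control set: ellipticine 6 µM.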
E-selectin induc: E-selectin induction in HUVECs, primary screen, imaging, HUVEC, immunofluorescence imaging, single point; P16581; activation, % at 7.58 µM; normalized: neutral wells 0, TNF-alpha wells 100; actives 0.37% (n = 260,000);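 active means mean E-selectin-positive cell signal at least 10% of the positive control, reached in at least 60% of replicates, without over 20% cell loss; inconclusive means no rule given, readout overlaps actives, possibly toxicity-flagged; inactive means the rest, including those meeting only one limit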
Target sequence (P16581 whole entry, looked up): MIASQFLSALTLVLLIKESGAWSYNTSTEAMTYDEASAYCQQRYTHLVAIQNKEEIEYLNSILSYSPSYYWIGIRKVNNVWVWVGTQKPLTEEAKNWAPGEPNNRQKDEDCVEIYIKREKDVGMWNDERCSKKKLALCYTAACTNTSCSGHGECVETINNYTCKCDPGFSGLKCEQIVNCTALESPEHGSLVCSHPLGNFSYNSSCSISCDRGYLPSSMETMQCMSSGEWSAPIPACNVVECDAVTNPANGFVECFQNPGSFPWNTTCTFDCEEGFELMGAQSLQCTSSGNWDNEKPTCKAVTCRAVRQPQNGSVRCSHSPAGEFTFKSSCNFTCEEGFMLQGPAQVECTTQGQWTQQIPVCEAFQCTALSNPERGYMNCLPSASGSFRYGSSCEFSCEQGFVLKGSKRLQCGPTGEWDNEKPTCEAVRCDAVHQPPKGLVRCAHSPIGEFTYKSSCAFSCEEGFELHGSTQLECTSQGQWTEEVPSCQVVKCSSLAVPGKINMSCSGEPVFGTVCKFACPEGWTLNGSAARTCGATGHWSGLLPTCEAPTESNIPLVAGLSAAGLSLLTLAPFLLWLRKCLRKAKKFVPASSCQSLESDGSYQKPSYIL
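Material: HUVEC primary endothelial cells; Amount: 3,000 cells per well; Dosing: single concentration; Medium: EGM-2 growth medium on 0.1% gelatin-coated wells; Read-out basis: percent E-selectin-positive cells; Signal: immunofluorescence imaging; Control set: TNF-alpha, DMSO.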
Starred values were filed as active, the others as inactive; ? = inconclusive; · = no result given; ! = a repeat was not active. The entries come from a sample that favours hits as a whole.

SMILES	Xi reactivation	E-selectin induc
Cc1c(C(=O)NC(=S)NCC(C)C)oc2ccccc12	0.0	0.0
C[C@H](NC(=O)[C@H]1[C@H](CO)[C@H]2Cn3c(ccc(-c4cccnc4)c3=O)[C@H]2N1C)c1ccccc1	0.2	-0.1
CC(C)NC(=O)Nc1ccc2c(c1)CC(=O)N([C@@H](C)CO)C[C@@H](C)[C@H](CN(C)Cc1ccc3c(c1)OCO3)O2	0.0	6.3
Cc1ccc(OCC(=O)Nc2nnc(S(=O)(=O)N3CCCCCC3)s2)cc1C	0.0	0.1
C[C@@H]1CCCCO[C@@H](CN(C)CC2CCCCC2)[C@@H](C)CN([C@H](C)CO)C(=O)c2cc(NS(=O)(=O)c3cn(C)cn3)ccc2O1	-1.1	0.2
COc1cccc(NC(=O)N2CC(=O)N3[C@H](CO)[C@@H](c4ccc(C5=CCCCC5)cc4)[C@H]3C2)c1	0.0	-0.2
Cc1ccc(S(=O)(=O)N2CCOCC2)cc1C(=O)NC1CCCC1	0.3	31.2*
COCC(=O)N1C[C@H]2[C@@H](c3ccccc31)[C@H](CO)N2C(=O)C1CCOCC1	0.1	0.7
C[C@@H]1CN([C@H](C)CO)C(=O)Cc2cc(NC(=O)c3ccncc3)ccc2O[C@@H]1CN(C)Cc1ccc(Cl)c(Cl)c1	-0.1	1.6
CC1(C)CCN2CCC(C)(C)c3c(O)ccc1c32	80.1*	·
CCCN1C[C@@H](C)[C@H](OC)CN(C)C(=O)c2cc(NC(=O)c3ccccc3F)ccc2OC[C@H]1C	-0.2	6.7
CCCNC(=O)Nc1ccc2c(c1)C(=O)N(C)C[C@H](OC)[C@@H](C)CN(CCC)[C@H](C)CO2	-0.2	-0.2
Cc1cccc(OCC(=O)N(C)c2c(N)n(Cc3ccccc3)c(=O)[nH]c2=O)c1C	139.9*	·
C[C@H](CO)N1C[C@H](C)[C@H](CN(C)S(=O)(=O)c2ccc(F)cc2)Oc2ccc(NC(=O)Nc3ccc4c(c3)OCO4)cc2C1=O	-0.1	-16.0
C[C@H](CO)N1C[C@H](C)[C@H](CN(C)C(=O)Nc2ccccc2)Oc2c(NS(=O)(=O)c3cccs3)cccc2C1=O	-0.8	50.1*
Cc1nc(=O)c(-c2ccccc2)c(C)n1-c1cccc(/C=C/C(=O)O)c1	0.2	-0.1
N#Cc1ccc(-c2ccc3c(c2)[C@H]2[C@H](CCN2C(=O)C2CCCC2)[C@@H](CO)N3)cc1	-0.1	0.4
CS(=O)(=O)Nc1ccc2c(c1)[C@@H]1C[C@@H](CC(=O)NCCc3ccccc3)O[C@H](CO)[C@@H]1O2	0.2	-0.2
C[C@@H]1CN([C@@H](C)CO)C(=O)Cc2cc(N(C)C)ccc2O[C@H]1CN(C)CC1CC1	3.5	-0.1
CC(C)NC(=O)CC(=O)N/N=C\c1ccccc1C(=O)O	0.0	·
C[C@H]1CN([C@@H](C)CO)C(=O)c2cccc(NS(=O)(=O)c3ccc(F)cc3)c2O[C@H]1CN(C)S(=O)(=O)c1cccs1	-0.7	235.0*
Cc1cccc(C)c1-n1nnnc1-c1nc2ccccc2[nH]c1=O	0.2	49.2*
Cc1cc(N2CCN(C)CC2)nc2ccc(NC(=S)NCCN3CCc4ccccc4C3)cc12	49.3*	0.0
C[C@@H]1CN([C@H](C)CO)C(=O)c2cc(N(C)C)ccc2O[C@H]1CN(C)Cc1ccc(C(=O)O)cc1	-0.7	267.4*
c1ccc(Cc2cc[n+](Cc3ccccn3)cc2)cc1	0.1	45.2*
SMILES	Xi reactivation	E-selectin induc
O=C(Cc1ccccc1)N[C@@H]1CC[C@@H](CC(=O)N2CCCCC2)O[C@@H]1CO	-0.3	-0.2
COC(=O)[C@H](Cc1ccccc1)NC(=O)C1CCN(C(=O)[C@H](C)NS(=O)(=O)c2ccc(C)cc2)CC1	0.0	0.3
CCOC(CNc1cc(C)nc2c(-c3ccccc3OC)c(C)nn12)OCC	0.0	1.0
C[C@H](CO)N1C[C@H](C)[C@@H](CN(C)Cc2ccc(C(=O)O)cc2)Oc2c(NC(=O)NC3CCCCC3)cccc2C1=O	0.1	·
CN(C)C(=O)c1ccc(-c2ccc([C@H]3[C@H](CO)N4CCCCN(CC5CC5)C[C@@H]34)cc2)cc1	0.2	0.7
O=[N+]([O-])c1ccc(N2N=C(c3ccccc3)CC2c2ccccc2O)cc1 (centres undefined)	32.3*	·
C[C@@H]1CN([C@H](C)CO)C(=O)c2cc(NC(=O)Nc3ccc4c(c3)OCO4)ccc2O[C@H]1CN(C)S(=O)(=O)c1ccccc1	0.1	33.7*
C[C@H]1CN([C@@H](C)CO)C(=O)c2cc(NC(=O)Nc3ccc(C(F)(F)F)cc3)ccc2O[C@H]1CN(C)C	-0.5	0.1
CCC(=O)N1CC2(CCN(Cc3ccncc3)CC2)c2c(n(C)c3cc(OC)ccc23)[C@H]1CO	0.4	2.0
COc1ccc(S(=O)(=O)N(C)C[C@@H]2OCCCC[C@@H](C)Oc3ccc(NS(=O)(=O)c4cccs4)cc3C(=O)N([C@@H](C)CO)C[C@@H]2C)cc1	0.5	0.1
C[C@H]1CN([C@@H](C)CO)C(=O)Cc2cc(NC(=O)Nc3ccc4c(c3)OCO4)ccc2O[C@@H]1CN(C)C	0.0	232.9*
CC(C)NC(=O)N(C)C[C@@H]1Oc2ccc(NC(=O)Cc3cn(C)c4ccccc34)cc2C(=O)N([C@@H](C)CO)C[C@@H]1C	-0.1	4.8
C[C@H](CO)N1C[C@H](C)[C@H](CN(C)S(C)(=O)=O)Oc2ccc(NS(=O)(=O)c3cccs3)cc2C1=O	0.1	0.7
C[C@@H]1CN([C@H](C)CO)C(=O)c2cc(NC(=O)CCCCCC(=O)Nc3ccccc3N)ccc2O[C@@H]1CN(C)C(=O)Nc1ccccc1	-0.4	-0.2
Cc1noc(C)c1NC(=O)N(C)C[C@H]1Oc2c(NC(=O)c3cnccn3)cccc2C(=O)N([C@H](C)CO)C[C@H]1C	-0.1	-0.1
CCOC(=O)N1CCN=C1SCc1ccc(Cl)c(Cl)c1	0.2	118.9*
C[C@H]1CN([C@@H](C)CO)C(=O)c2cccc(NS(C)(=O)=O)c2O[C@H]1CN(C)Cc1ccncc1	-0.1	-7.3
Nc1ncc([N+](=O)[O-])c(Oc2ccccc2F)n1	0.3	0.5
O=C(N/N=C/c1cccs1)c1n[nH]c2c1CCCC2	0.3	74.6*
COc1ccc(OCC(O)CNC(=O)c2ccccc2)cc1 (centres undefined)	0.0	76.8*
C[C@H]1CN([C@@H](C)CO)C(=O)c2cccc(NC(=O)Nc3cccc4ccccc34)c2O[C@H]1CN(C)Cc1ccc(-c2ccccc2)cc1	0.3	89.7*
O=[N+]([O-])c1ccc2c(c1)CO[C@@]21O[C@H](CCO)C[C@H](O)[C@H]1O	0.0	64.9*
C[C@H](CO)N1C[C@H](C)[C@H](CN(C)S(=O)(=O)c2ccc(F)cc2)Oc2ccc(NC(=O)c3ccncc3)cc2C1=O	0.0	0.0
O=C(C[C@@H]1CC[C@H]2[C@@H](COC[C@H](O)CN2Cc2ccc(Cl)cc2)O1)NCCc1ccccc1	0.2	0.2
C[C@@H]1CN([C@@H](C)CO)C(=O)Cc2cc(NC(=O)Nc3ccccc3)ccc2O[C@H]1CN(C)C	-0.1	-5.5
SMILES	Xi reactivation	E-selectin induc
CCN1/C(=C/c2ccc3cc(C)ccc3[n+]2CC)Sc2cc(C)ccc21	101.5*	·
CN1C(=O)c2cc(NC(=O)c3ccccc3F)ccc2OC[C@@H]2O[C@H](CC(=O)NCc3ccc4c(c3)OCO4)CC[C@H]21	0.1	0.0
Cc1cc(NC(=O)c2ccccc2F)n(C(C)(C)C)n1	0.0	33.8*
C[C@@H]1CN([C@@H](C)CO)C(=O)CCCn2cc(nn2)CO[C@@H]1CN(C)C(=O)c1ccc2ccn(C)c2c1	-0.4	0.0
CC(C)NC(=O)Nc1ccc2c(c1)C(=O)N(C)[C@H]1CC[C@H](CC(=O)NCC(F)(F)F)O[C@@H]1CO2	0.5	0.0
CCN1[C@H](C(=O)N(C)C)[C@@H](CO)[C@@H]2Cn3c(ccc(-c4cccc(OC)c4)c3=O)[C@@H]21	0.3	2.7

Bioassay records (PubChem BioAssay)
